ChEMBL document CHEMBL1126036, “Quinolone antibacterial agents. Synthesis and structure-activity relationships of a series of amino acid prodrugs of racemic and chiral 7-(3-amino-1-pyrrolidinyl)quinolones. Highly soluble quinolone prodrugs with in vivo pseudomonas activity” (J Med Chem, 1992)
In brackets after ≈: the same amount, converted by molar mass.

How the values were obtained:
[1] = tested on: Escherichia coli; experiment: In vitro antibacterial activity against gram negative Escherichia coli Vogel.; assay type: functional
[2] = tested on: Enterococcus faecalis; experiment: In vitro antibacterial activity against gram positive Enterococcus faecalis MGH-2.; assay type: functional
[3] = tested on: Enterobacter cloacae; experiment: In vitro antibacterial activity against gram negative Enterobacter cloacae MA 2646.; assay type: functional
[4] = tested on: Klebsiella pneumoniae; experiment: In vitro antibacterial activity against gram negative Klebsiella pneumoniae. MGH-2; assay type: functional
[5] = tested on: Mus musculus; experiment: In vivo potency against acute systemic infection in mouse caused by Escherichia coli Vogel on oral administration by gavage; assay type: functional; conditions: read-out: PD50
Outline: (§1)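 Acute systemic mouse infection. A single oral dose was given by gavage at the time of challenge. Potency is reported as the median protective dose (PD50, mg/kg), determined by earlier published methods.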

[6] = tested on: Mus musculus; experiment: In vivo potency against acute systemic infection in mouse caused by Escherichia coli Vogel on subcutaneous injection; assay type: functional; conditions: sc, read-out: PD50
Outline: (§2)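 Acute systemic mouse infection. A single subcutaneous dose was injected at the time of challenge. Potency is reported as the median protective dose (PD50, mg/kg), determined by earlier published methods.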

[7] = tested on: Mus musculus; experiment: In vivo potency against acute systemic infection in mouse caused by Streptococcus pneumoniae SV-1 on oral administration by gavage; assay type: functional; conditions: read-out: PD50; outline: as §1
[8] = tested on: Streptococcus pneumoniae; experiment: In vivo potency against acute systemic infection in mouse caused by Streptococcus pneumoniae SV-1 on subcutaneous injection.; assay type: functional; conditions: sc, read-out: PD50; outline: as §2
[9] = tested on: Pseudomonas aeruginosa; experiment: In vitro antibacterial activity against gram negative Pseudomonas aeruginosa UI-18.; assay type: functional
[10] = tested on: Providencia rettgeri; experiment: In vitro antibacterial activity against gram negative Providencia rettgeri M-1771.; assay type: functional
[11] = tested on: Staphylococcus aureus; experiment: In vitro antibacterial activity against gram positive Staphylococcus aureus H-228.; assay type: functional
[12] = tested on: Streptococcus pyogenes; experiment: In vitro antibacterial activity against gram positive Streptococcus pyogenes C-203.; assay type: functional
[13] = tested on: Staphylococcus aureus; experiment: In vitro antibacterial activity against gram positive Staphylococcus aureus UC76.; assay type: functional
[14] = tested on: Streptococcus pneumoniae; experiment: In vitro antibacterial activity against gram positive Streptococcus pneumoniae SV-1.; assay type: functional
[15] = Aqueous solubility; assay type: physicochemical; conditions: water (aqueous); read-out: S
Outline: (§3)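 Solubility was measured either from HPLC peak areas at equilibrium or by a conventional weight-per-volume method. All solutions were held for 24 h before measurement.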

[16] = tested on: DNA gyrase (Escherichia coli); experiment: In vitro concentration inhibiting DNA gyrase induced cleavage in Escherichia coli H560
[17] = Solubility (in 0.1 N HCl); assay type: physicochemical; conditions: read-out: S; outline: as §3
[18] = Solubility (at pH 4); assay type: physicochemical; conditions: buffer, read-out: S; outline: as §3
[19] = Solubility (at pH 7.4); assay type: physicochemical; conditions: buffer; outline: as §3
[20] = tested on: Mus musculus; experiment: In vivo potency against acute systemic infection in mouse caused by Escherichia coli vogel on oral administration by gavage; assay type: functional; conditions: read-out: PD50; outline: as §1
[21] = tested on: Mus musculus; experiment: In vivo potency against acute systemic infection in mouse caused by Escherichia coli vogel on subcutaneous injection; assay type: functional; conditions: sc, read-out: PD50; outline: as §2
[22] = tested on: Mus musculus; experiment: In vivo potency against acute systemic infection in mouse caused by Streptococcus pyogenes C-203 on oral administration by gavage; assay type: functional; conditions: read-out: PD50; outline: as §1
[23] = tested on: Mus musculus; experiment: In vivo potency against acute systemic infection in mouse caused by Streptococcus pyogenes C-203 on subcutaneous injection; assay type: functional; conditions: sc, read-out: PD50; outline: as §2
[24] = tested on: Pseudomonas aeruginosa; experiment: In vitro antibacterial activity against gram negative Pseudomonas aeruginosa. UI-18; assay type: functional
[25] = tested on: Escherichia coli; experiment: In vitro antibacterial activity against gram negative Escherichia coli vogel; assay type: functional
[26] = biological target: DNA gyrase (Escherichia coli) (UniProt P0AES6+P0AES4); experiment: In vitro concentration inhibiting DNA gyrase induced cleavage in Escherichia coli H560.; assay type: functional
Outline: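 DNA gyrase test run as described in earlier work. The value is the drug concentration (µg/mL) needed to cause DNA cleavage.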

[27] = tested on: Klebsiella pneumoniae; experiment: In vitro antibacterial activity against gram negative Klebsiella pneumoniae MGH-2.; assay type: functional
[28] = tested on: Escherichia coli; experiment: In vivo potency against acute systemic infection in mouse caused by Escherichia coli Vogel on oral administration by gavage.; assay type: functional; conditions: read-out: PD50; outline: as §1
[29] = tested on: Mus musculus; experiment: In vivo potency against acute systemic infection in mouse caused by Streptococcus pneumoniae SV-1 on subcutaneous injection; assay type: functional; conditions: sc, read-out: PD50; outline: as §2
[30] = tested on: Escherichia coli; experiment: In vivo potency against acute systemic infection in mouse caused by Escherichia coli vogel on subcutaneous injection.; assay type: functional; conditions: sc, read-out: PD50; outline: as §2
[31] = tested on: Mus musculus; experiment: In vivo potency against acute systemic infection in mouse caused by Pseudomonas aeruginosa UI-18 on oral administration by gavage.; assay type: functional; conditions: read-out: PD50; outline: as §1
[32] = tested on: Mus musculus; experiment: In vivo potency against acute systemic infection in mouse caused by Pseudomonas aeruginosa. UI-18. on subcutaneous injection.; assay type: functional; conditions: sc, read-out: PD50; outline: as §2
[33] = tested on: Streptococcus pneumoniae; experiment: In vivo potency against acute systemic infection in mouse caused by Streptococcus pneumoniae SV-1 on oral administration by gavage.; assay type: functional; conditions: read-out: PD50; outline: as §1
[34] = tested on: Enterobacter cloacae; experiment: In vitro antibacterial activity against gram negative Enterobacter cloacae MA 2646; assay type: functional

SMILES	MIC [1] [µg/mL]	MIC [2] [µg/mL]	MIC [3] [µg/mL]	MIC [4] [µg/mL]	ED50 [7] [mg/kg]	ED50 [8] [mg/kg]	MIC [9] [µg/mL]	MIC [10] [µg/mL]	MIC [11] [µg/mL]	MIC [12] [µg/mL]	MIC [13] [µg/mL]	MIC [14] [µg/mL]	solubility [15] [µg/mL]	solubility [17] [µg/mL]	solubility [18] [µg/mL]	solubility ([19]; read-out: S) [µg/mL]	ED50 [22] [mg/kg]	ED50 [23] [mg/kg]	ED50 [28] [mg/kg]	ED50 [30] [mg/kg]	further results
Cl.N[C@H]1CCN(c2c(F)cc3c(=O)c(C(=O)O)cn(C4CC4)c3c2F)C1.O	0.006	0.025	0.013	0.003	15	7	0.025	0.006	0.013	0.013	0.003	0.013	17000								ED50 [5]: 1 mg/kg; ED50 [6]: 0.2 mg/kg; Cleavage [16]: 0.1 µg/mL
CC(C)[C@H](N)C(=O)NC1CCN(c2nc3c(cc2F)c(=O)c(C(=O)O)cn3C2CC2)C1.Cl.O (stereo partly specified)		1.6	0.4	1.6				1.6	1.6	1.6	0.4	1.6	> 200000	> 200000	> 200000	80	76	27			ED50 [20]: 3 mg/kg; ED50 [21]: 0.6 mg/kg; MIC [24]: 3.1 µg/mL; MIC [25]: 0.4 µg/mL
C[C@@H]1CN(c2c(F)c(N)c3c(=O)c(C(=O)O)cn(C4CC4)c3c2F)C[C@H](C)N1 [SPARFLOXACIN]	0.025 (≈ 0.0637 µM)	0.1 (≈ 0.255 µM)	0.025 (≈ 0.0637 µM)		14		0.8 (≈ 2.04 µM)	0.2 (≈ 0.51 µM)	0.05 (≈ 0.127 µM)	0.1 (≈ 0.255 µM)	0.025 (≈ 0.0637 µM)	0.05 (≈ 0.127 µM)	90 (≈ 229 µM)	400 (≈ 1020 µM)	30 (≈ 76.5 µM)	10 (≈ 25.5 µM)	17	17	1	0.2	Cleavage [26]: 2.5 µg/mL; MIC [27]: 0.05 µg/mL (≈ 0.127 µM); ED50 [29]: 13 mg/kg; ED50 [31]: 14 mg/kg; ED50 [32]: 7 mg/kg
NC1CCN(c2nc3c(cc2F)c(=O)c(C(=O)O)cn3C2CC2)C1 (stereo unspecified)	0.013 (≈ 0.0391 µM)	0.2 (≈ 0.602 µM)	0.025 (≈ 0.0752 µM)	0.025 (≈ 0.0752 µM)		33	0.05 (≈ 0.15 µM)	0.05 (≈ 0.15 µM)	0.2 (≈ 0.602 µM)	0.2 (≈ 0.602 µM)	0.013 (≈ 0.0391 µM)	0.2 (≈ 0.602 µM)					32	14	2	0.6	ED50 [33]: 58 mg/kg; ED50 [31]: 7 mg/kg; ED50 [32]: 3 mg/kg; Cleavage [16]: 1 µg/mL
Cl.N[C@@H](Cc1ccccc1)C(=O)NC1CCN(c2nc3c(cc2F)c(=O)c(C(=O)O)cn3C2CC2)C1.O (stereo partly specified)	0.8	0.8	0.4		65	37	6.3	6.3	3.1	1.6	0.4	0.8	> 200000	80000	> 100000	60			2	0.4	MIC [27]: 3.1 µg/mL
Cl.NCCCC[C@H](N)C(=O)NC1CCN(c2nc3c(cc2F)c(=O)c(C(=O)O)cn3C2CC2)C1.O (stereo partly specified)	12.5	> 25	12.5	25	71			25	25	> 25	6.3	> 25	> 300000	> 200000	> 600000						solubility [19]: 70 µg/mL; ED50 [29]: 70 mg/kg; MIC [24]: > 25 µg/mL
Cl.Nc1c(F)c(N2CC[C@@H](N)C2)c(F)c2c1c(=O)c(C(=O)O)cn2C1CC1.O	0.013	0.05				3.5	0.02	0.05	0.025	0.025	0.006	0.003	2800	200	2600	40	12	7.5	1.7	0.3	Cleavage [26]: 0.1 µg/mL; MIC [34]: 0.013 µg/mL; MIC [27]: 0.025 µg/mL; ED50 [33]: 15 mg/kg
